Reference: ChEMBL document CHEMBL1128698, “5-Arylthio-substituted 2-amino-4-oxo-6-methylpyrrolo[2,3-d]pyrimidine antifolates as thymidylate synthase inhibitors and antitumor agents” (J Med Chem, 1995)

Legend:
[1] = system: A253 cell line; assay: Growth inhibition against Human squamous cell line(A 253); type: functional, cell-based
How it was run: (§1)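 Continuous drug exposure growth assay. CCRF-CEM and its MTX-resistant subline R30dm (1% of parental FPGS activity) cultured as previously reported; A253 and FaDu squamous carcinoma monolayers subcultured in RPMI 1640/10% fetal calf serum. EC50 read visually from plots of percent control growth against log drug concentration. Averages ± range for n = 2, ± SD for n ≥ 3.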

[2] = system: FaDu; assay: Protection by 10 uM LV against the growth inhibition against Human squamous cell line(Fadu); type: functional; set-up: scale not given: the % may be the effect or the level left
[3] = system: FaDu; assay: Protection by 40 uM against the Growth inhibition against Human squamous cell line(Fadu), in the presence of 40 uM thymidine; type: functional; set-up: scale not given: the % may be the effect or the level left
[4] = system: FaDu; assay: Protection by 50 uM+40 uM against Growth inhibition against Human squamous cell line(Fadu), in the presence of 50 uM hypoxanthine +40 uM thymidine; type: functional; set-up: scale not given: the % may be the effect or the level left
[5] = system: FaDu; assay: Protection against the growth inhibition against Human squamous cell line(Fadu); type: functional; set-up: scale not given: the % may be the effect or the level left
[6] = system: FaDu; assay: Protection by 50 uM against the Growth inhibition against Human squamous cell line(Fadu); type: functional; set-up: scale not given: the % may be the effect or the level left
[7] = system: CCRF-CEM; assay: Growth inhibition against Human leukemic cell line(CCRF-CEM) during continuous exposure
[8] = target: Dihydrofolate reductase (Lactobacillus casei, UniProt P00381); assay: Inhibitory activity against dihydro folate reductase from Lactobacillus casei; set-up: species or system Lacticaseibacillus casei
[9] = target: T1, Thymidylate synthase (Lactobacillus casei, UniProt P00469); assay: Inhibitory activity against thymidylate Synthase from Lactobacillus casei; set-up: species or system Lacticaseibacillus casei
T1 sequence (P00469 whole entry): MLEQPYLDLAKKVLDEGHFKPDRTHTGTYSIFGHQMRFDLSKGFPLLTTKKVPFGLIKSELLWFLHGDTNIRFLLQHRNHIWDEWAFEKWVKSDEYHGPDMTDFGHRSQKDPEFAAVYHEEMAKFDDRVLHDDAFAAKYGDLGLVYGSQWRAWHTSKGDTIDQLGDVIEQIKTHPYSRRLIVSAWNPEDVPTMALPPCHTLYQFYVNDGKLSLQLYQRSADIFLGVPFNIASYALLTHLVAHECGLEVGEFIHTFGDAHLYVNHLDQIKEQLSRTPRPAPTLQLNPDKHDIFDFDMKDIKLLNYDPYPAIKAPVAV

[10] = target: Thymidylate synthase (Homo sapiens, UniProt P04818); assay: Inhibitory activity against thymidylate Synthase from human recombinant sources
[11] = target: T2, Dihydrofolate reductase (Homo sapiens, UniProt P00374); assay: Inhibitory activity against dihydro folate reductase from human recombinant sources
T2 sequence (P00374 whole entry): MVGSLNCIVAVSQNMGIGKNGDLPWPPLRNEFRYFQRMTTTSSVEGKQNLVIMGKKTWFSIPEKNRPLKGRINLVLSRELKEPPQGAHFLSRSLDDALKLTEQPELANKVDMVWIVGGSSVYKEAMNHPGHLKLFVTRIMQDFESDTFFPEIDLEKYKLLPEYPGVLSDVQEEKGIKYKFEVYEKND

[12] = system: CCRF-CEM; assay: Growth inhibition against Human leukemic cell line (Methotrexate resistant CCRF-CEM); type: functional, cell-based; how it was run: as §1
[13] = target: T2, Dihydrofolate reductase; assay: Inhibitory activity against dihydro folate reductase from human CCRF-CEM leukemic cell line
[14] = system: CCRF-CEM; assay: Growth inhibition against Human leukemic cell line(CCRF-CEM); type: functional, cell-based; how it was run: as §1
[15] = system: FaDu; assay: Growth inhibition against Human squamous cell line(Fadu); type: functional, cell-based; how it was run: as §1

Dihydrofolate reductase (Lactobacillus casei, UniProt P00381), sequence (P00381 whole entry): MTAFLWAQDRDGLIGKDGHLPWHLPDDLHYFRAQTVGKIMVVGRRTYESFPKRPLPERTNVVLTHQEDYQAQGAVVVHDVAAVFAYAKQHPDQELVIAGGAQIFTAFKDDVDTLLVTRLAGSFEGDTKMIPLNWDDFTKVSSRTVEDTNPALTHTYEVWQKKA
Thymidylate synthase (Homo sapiens, UniProt P04818), sequence (P04818 whole entry): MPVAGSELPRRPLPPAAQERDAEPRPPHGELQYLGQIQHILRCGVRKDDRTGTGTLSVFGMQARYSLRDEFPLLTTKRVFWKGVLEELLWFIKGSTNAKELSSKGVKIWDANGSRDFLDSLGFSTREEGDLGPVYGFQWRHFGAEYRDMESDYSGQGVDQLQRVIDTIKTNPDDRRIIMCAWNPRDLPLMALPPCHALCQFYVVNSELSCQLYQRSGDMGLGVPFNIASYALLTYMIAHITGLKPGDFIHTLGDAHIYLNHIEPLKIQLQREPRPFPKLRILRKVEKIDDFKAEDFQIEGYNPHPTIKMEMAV

EC50 [7] [nM] | SMILES | EC50 [1] [nM] | Control [2] [%] | Control [3] [%] | Control [4] [%] | Control [5] [%] | Control [6] [%] | IC50 [8] [nM] | IC50 [9] [nM] | IC50 [10] [nM] | IC50 [11] [nM] | EC50 [12] [nM] | IC50 [13] [nM] | EC50 [14] [nM] | EC50 [15] [nM]
– | CN(Cc1cnc2nc(N)nc(N)c2n1)c1ccc(C(=O)N[C@@H](CCC(=O)O)C(=O)O)cc1 [METHOTREXATE] | 13 | 114 | 11 | 95 | 2 | 18 | – | – | – | – | – | – | – | –
720 | C#CCN(Cc1ccc2[nH]c(N)nc(=O)c2c1)c1ccc(C(=O)NC(CCC(=O)O)C(=O)O)cc1 (centres undefined) | – | – | – | – | – | – | – | – | – | – | – | – | – | –
– | CC1=C(Sc2ccncc2)C2C(=O)NC(N)=NC2N1 (centres undefined) | – | – | – | – | – | – | > 69000 | 100000 | 340 | > 69000 | – | – | – | –
– | CC1=C(Sc2ccc(C(=O)NC(CCC(=O)O)C(=O)O)cc2)C2C(=O)NC(N)=NC2N1 (centres undefined) | 3000 | 7 | 83 | 78 | 5 | 4 | 2200 | 21 | – | 2200 | 810 | 124 | 450 | 530
